Consider 17 compounds from ChEMBL document CHEMBL1144611, “Optimization of 1,4-diazepan-2-one containing dipeptidyl peptidase IV inhibitors for the treatment of type 2 diabetes” (Bioorg Med Chem Lett, 2007).

One series concerns the target Dipeptidyl peptidase 2 (Homo sapiens, UniProt Q9UHL4). The experiment in a line: Inhibition of QPP.
The target in the next series is Dipeptidyl peptidase 4 (Homo sapiens, UniProt P27487). The experiment in a line: Inhibition of DPP4.
For the next series, the target named is Dipeptidyl peptidase 8 (Homo sapiens, UniProt Q6V1X1). The experiment in a line: Inhibition of DPP8.
Series [1] is described as follows: Bioavailability in Sprague-Dawley rat at 2 mg/kg, po. The note with it: in vivo. The series is classed as ADME, organism-based. A digest of the protocol: (§1)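 Single iv dose of 1 mg/kg or oral dose of 2 mg/kg, given in water. Plasma clearance and half-life come from dosing; Cmax is the peak plasma level after oral dosing. Oral bioavailability was derived from the po versus iv data.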

Series [2] can be described thus: Plasma clearance in Sprague-Dawley rat at 1 mg/kg, iv or 2 mg/kg, po. The series is classed as ADME, organism-based. A digest of the protocol: as §1
Series [3] is described as follows: Cmax in Sprague-Dawley rat at 1 mg/kg, iv or 2 mg/kg, po. The note with it: in vivo. The format is ADME, organism-based. A digest of the protocol: as §1
A short description of series [4]: Half life in Sprague-Dawley rat at 1 mg/kg, iv or 2 mg/kg, po. The series is classed as ADME, organism-based. The note with it: in vivo. An outline of the steps:
as §1

The nature of series [5]: Plasma clearance in monkey at 1 mg/kg, iv or 2 mg/kg, po. The format is ADME, organism-based, Macaca mulatta. The note with it: rhesus monkey. A digest of the protocol:
as §1

Series [6] can be described thus: Half life in monkey at 1 mg/kg, iv or 2 mg/kg, po. The series is classed as ADME, organism-based, Macaca mulatta. To be noted: rhesus monkey, in vivo. A digest of the protocol:
as §1

The nature of series [7]: Cmax in monkey at 1 mg/kg, iv or 2 mg/kg, po. The format is ADME, organism-based, Macaca mulatta. The note with it: rhesus monkey, in vivo. A digest of the protocol: as §1
Series [8] in a line: Bioavailability in dog at 2 mg/kg, po. The series is classed as ADME, organism-based, Canis lupus familiaris. To be noted: in vivo. A digest of the protocol: as §1
In another series the test system is Canis familiaris. The experiment in a line: (§2) Half life in dog at 1 mg/kg, iv or 2 mg/kg, po. The series is classed as ADME, organism-based, Canis lupus familiaris. The note with it: in vivo. A digest of the protocol: as §1
Series [9] is described as follows: Bioavailability in monkey at 2 mg/kg, po. The series is classed as ADME, organism-based, Macaca mulatta. To be noted: rhesus monkey, in vivo. A digest of the protocol: as §1
The nature of series [10]: Plasma clearance in dog at 1 mg/kg, iv or 2 mg/kg, po. The series is classed as ADME, organism-based, Canis lupus familiaris. A digest of the protocol: as §1
Series [11] is described as follows: Cmax in dog at 1 mg/kg, iv or 2 mg/kg, po. To be noted: in vivo. The series is classed as ADME, organism-based, Canis lupus familiaris. An outline of the steps:
as §1

Series [12] in a line: as §2. The note with it: in vivo. The series is classed as ADME, organism-based, Canis lupus familiaris. An outline of the steps:
as §1

Some results are limits rather than exact numbers.

Dipeptidyl peptidase 4, sequence (P27487 whole entry): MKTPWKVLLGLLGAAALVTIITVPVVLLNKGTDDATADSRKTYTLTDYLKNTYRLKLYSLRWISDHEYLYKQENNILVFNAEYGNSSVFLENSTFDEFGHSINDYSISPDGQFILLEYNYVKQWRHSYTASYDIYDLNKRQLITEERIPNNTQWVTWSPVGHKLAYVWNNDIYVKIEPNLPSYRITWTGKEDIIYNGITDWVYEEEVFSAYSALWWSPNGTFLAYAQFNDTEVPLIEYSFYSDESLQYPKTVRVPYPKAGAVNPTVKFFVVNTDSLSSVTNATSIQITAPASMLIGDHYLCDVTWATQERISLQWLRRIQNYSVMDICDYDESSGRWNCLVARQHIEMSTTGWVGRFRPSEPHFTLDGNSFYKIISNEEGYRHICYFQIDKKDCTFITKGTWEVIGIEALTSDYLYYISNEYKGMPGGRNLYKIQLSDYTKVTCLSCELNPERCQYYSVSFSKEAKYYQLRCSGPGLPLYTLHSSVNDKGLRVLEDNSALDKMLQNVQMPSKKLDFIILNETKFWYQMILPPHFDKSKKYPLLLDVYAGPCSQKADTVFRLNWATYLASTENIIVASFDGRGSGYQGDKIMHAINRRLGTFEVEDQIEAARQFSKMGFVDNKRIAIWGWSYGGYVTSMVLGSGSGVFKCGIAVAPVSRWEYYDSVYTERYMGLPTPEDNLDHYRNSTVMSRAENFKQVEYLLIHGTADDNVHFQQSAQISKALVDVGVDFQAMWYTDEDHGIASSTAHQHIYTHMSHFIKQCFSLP
Dipeptidyl peptidase 8, sequence (Q6V1X1 whole entry): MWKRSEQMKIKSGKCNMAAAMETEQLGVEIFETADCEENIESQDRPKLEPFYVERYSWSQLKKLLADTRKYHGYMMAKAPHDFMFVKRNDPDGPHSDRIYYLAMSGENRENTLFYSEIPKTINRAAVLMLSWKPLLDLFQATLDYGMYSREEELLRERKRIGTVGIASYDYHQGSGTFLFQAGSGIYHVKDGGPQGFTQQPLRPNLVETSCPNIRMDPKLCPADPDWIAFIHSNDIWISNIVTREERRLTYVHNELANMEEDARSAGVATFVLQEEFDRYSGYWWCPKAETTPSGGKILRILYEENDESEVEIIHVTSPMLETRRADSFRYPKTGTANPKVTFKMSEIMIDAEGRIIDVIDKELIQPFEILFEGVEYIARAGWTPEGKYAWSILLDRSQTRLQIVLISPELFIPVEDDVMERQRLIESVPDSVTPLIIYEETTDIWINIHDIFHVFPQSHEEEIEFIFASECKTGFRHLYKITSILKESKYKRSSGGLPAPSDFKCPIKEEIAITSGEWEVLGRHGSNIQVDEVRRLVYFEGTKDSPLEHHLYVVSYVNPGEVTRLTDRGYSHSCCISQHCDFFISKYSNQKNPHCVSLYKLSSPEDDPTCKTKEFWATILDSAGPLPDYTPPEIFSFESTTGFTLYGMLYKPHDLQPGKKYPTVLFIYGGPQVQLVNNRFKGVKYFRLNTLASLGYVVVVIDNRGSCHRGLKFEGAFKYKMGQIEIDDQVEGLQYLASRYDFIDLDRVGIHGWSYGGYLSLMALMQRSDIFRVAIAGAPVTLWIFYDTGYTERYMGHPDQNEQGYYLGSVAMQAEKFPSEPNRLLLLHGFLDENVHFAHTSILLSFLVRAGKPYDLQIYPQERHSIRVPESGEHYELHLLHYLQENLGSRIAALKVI

Broadly, the IC50 is the concentration that gives 50% inhibition. As to `C[C@@H]1C(=O)N(CC(=O)O)CCCN1C(=O)C[C@H](N)Cc1cc(F)ccc1F`, the IC50 on Dipeptidyl peptidase 2 was above 100 µM; on Dipeptidyl peptidase 4 it was 0.0699 µM; against Dipeptidyl peptidase 8 it was above 100 µM.

As usually defined, the bioavailability is dose-corrected exposure relative to a reference, in per cent. Broadly, the Cmax is the peak of the concentration-time curve. One may read the half-life as the time in which the quantity being followed falls by half. In series [1], `C[C@@H]1C(=O)N(C)CCCN1C(=O)C[C@H](N)Cc1cc(F)c(F)cc1F` had a bioavailability of 29%. For the same compound, the IC50 against Dipeptidyl peptidase 2 was above 100 µM. In [2], this compound had a clearance of 113 mL/min/kg. This compound returned a Cmax in [3] of 130 nM. Further, in [4], the half-life was 1.3 h.

For `N[C@@H](CC(=O)N1CCCNC(=O)C1)Cc1cc(F)c(F)cc1F`, the IC50 at Dipeptidyl peptidase 2 is above 100 µM.

`N[C@@H](CC(=O)N1CCCNC(=O)C1CC(F)(F)F)Cc1cc(F)c(F)cc1F` (some centres undefined): in series [1], the bioavailability amounted to 36%. Further, the clearance in series [2] is 94 mL/min/kg. In [3], this compound yielded a Cmax of 90 nM. Moreover, the half-life in [4] is 2 h.

As to `C[C@@H]1CCN(C(=O)C[C@H](N)Cc2cc(F)c(F)cc2F)[C@H](C)C(=O)N1`, the clearance in series [5] is 42.3 mL/min/kg; in [2], 87 mL/min/kg; in series [10] it was 8.5 mL/min/kg. Besides, the bioavailability in [1] is 64%; in series [8], 88%; in series [9], 71%. Moreover, the half-life in [6] is 4.7 h; in [4], 1.5 h. Also, the values for the Cmax in series [7], in [3] and in [11] were 430 nM, 170 nM and 1290 nM, respectively. Moreover, in the series on Canis familiaris, the t1/2 turned out to be 7.2 h.

Regarding `COC(=O)CN1CCCN(C(=O)C[C@H](N)Cc2cc(F)ccc2F)[C@H](C)C1=O`, the IC50 was above 100 µM against Dipeptidyl peptidase 2 and 0.0116 µM against Dipeptidyl peptidase 4.

In the case of `C[C@@H]1CCN(C(=O)C[C@H](N)Cc2cc(F)c(F)cc2F)[C@H](Cc2ccccn2)C(=O)N1`, the bioavailability in series [1] stood at 8.1%. Besides, the clearance in [2] was 97 mL/min/kg. The compound further registered a Cmax in [3] of 10 nM. For the same compound, the half-life in series [4] is 2 h.

On to `C[C@@H]1C(=O)N(C2CC2)CCCN1C(=O)C[C@H](N)Cc1cc(F)c(F)cc1F`, for which, in series [1], the bioavailability is 45%. In series [2], this compound gave a clearance of 51 mL/min/kg. Further, the Cmax in [3] turned out to be 570 nM. The half-life in series [4] is 4.3 h.

Turning to `C[C@@H]1C(=O)N2CCC[C@@H]2CCN1C(=O)C[C@H](N)Cc1cc(F)c(F)cc1F`, the bioavailability in [1] was determined as 21%. This compound also returned a clearance in series [2] of 152 mL/min/kg. The compound further yielded a Cmax in [3] of 40 nM. Also, the half-life in series [4] was 1.4 h.

On to `CC1CCNC(=O)CN1C(=O)C[C@H](N)Cc1cc(F)c(F)cc1F` (stereo in doubt; 13b), for which the IC50 is above 100 µM on Dipeptidyl peptidase 2, 1.05 µM at Dipeptidyl peptidase 4 and above 100 µM at Dipeptidyl peptidase 8.

For `C[C@@H]1C(=O)N(CC(F)(F)F)CCCN1C(=O)C[C@H](N)Cc1cc(F)c(F)cc1F`, the bioavailability in series [1] worked out at 23%. This compound showed a clearance in series [2] of 82 mL/min/kg. Moreover, the peak level in series [3] (Cmax) was 80 nM. This compound also showed a half-life in [4] of 1.7 h.

Turning to `C[C@H]1CNC(=O)[C@@H](C)N(C(=O)C[C@H](N)Cc2cc(F)c(F)cc2F)C1`, the clearance in [5] came out at 39.4 mL/min/kg; in [2], 92.8 mL/min/kg; in series [10], 8.1 mL/min/kg. The bioavailability in series [1] stood at 49%; in series [8] it was 77%; in series [9], 59%. Moreover, the results for the half-life in [6], in series [12] and in [4] were 4.4 h, 8.1 h and 1.5 h, respectively. Moreover, the values for the Cmax in [7], in [3] and in series [11] were 290 nM, 140 nM and 1210 nM, respectively.

Regarding `CC1C(=O)NCCCN1C(=O)C[C@H](N)Cc1cc(F)ccc1F` (some centres undefined), the IC50 at Dipeptidyl peptidase 2 was above 100 µM.

Take `CC1CCNC(=O)CN1C(=O)C[C@H](N)Cc1cc(F)c(F)cc1F` (stereo in doubt; 13a): the IC50 on Dipeptidyl peptidase 2 was 44 µM; against Dipeptidyl peptidase 4, 0.765 µM; against Dipeptidyl peptidase 8 it was above 100 µM.

In series [1], `C[C@@H]1C(=O)N(C2CC2)CCCN1C(=O)C[C@H](N)Cc1cc(F)ccc1F` came in with a bioavailability of 19%. The compound also had an IC50 on Dipeptidyl peptidase 2 above 100 µM. Further, the clearance in series [2] was found to be 132 mL/min/kg. The same compound showed a Cmax in [3] of 50 nM. The half-life in [4] was 1.6 h.

For the compound `C[C@@H]1C(=O)N[C@H](C(F)(F)F)CCN1C(=O)C[C@H](N)Cc1cc(F)c(F)cc1F`, the IC50 at Dipeptidyl peptidase 2 was above 100 µM; at Dipeptidyl peptidase 4, 0.139 µM.

With `CCN1CCCN(C(=O)C[C@H](N)Cc2cc(F)ccc2F)[C@H](C)C1=O`, the bioavailability in series [1] was determined as 7.4%. Moreover, the IC50 against Dipeptidyl peptidase 2 was above 100 µM. This compound also registered a clearance in [2] of 152 mL/min/kg. Moreover, the Cmax in [3] amounted to 30 nM. The compound also gave a half-life in [4] of 0.8 h.
